Results taken from publication PMC4391825 (Chembiochem : a European journal of chemical biology, 2014).

How the values were obtained:
Type in all cases: biochemical
PhaECAv = biological target: T1, PhaECAv (Allochromatium vinosum, UniProt P45370); test: continuous DTNB assay of CoA release, SigmaPlot fit
T1 sequence (P45370 1-355): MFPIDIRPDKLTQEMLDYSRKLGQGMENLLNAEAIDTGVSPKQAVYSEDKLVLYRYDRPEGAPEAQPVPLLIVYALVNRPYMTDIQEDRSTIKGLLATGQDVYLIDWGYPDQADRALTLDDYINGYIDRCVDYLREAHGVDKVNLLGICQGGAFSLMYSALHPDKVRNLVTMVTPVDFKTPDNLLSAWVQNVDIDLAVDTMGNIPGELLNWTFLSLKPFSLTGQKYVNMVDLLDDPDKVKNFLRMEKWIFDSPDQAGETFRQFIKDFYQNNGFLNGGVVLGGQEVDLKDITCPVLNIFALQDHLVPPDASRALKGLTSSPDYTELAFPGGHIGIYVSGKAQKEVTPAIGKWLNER
T1 sequence (P45372 1-357 partner): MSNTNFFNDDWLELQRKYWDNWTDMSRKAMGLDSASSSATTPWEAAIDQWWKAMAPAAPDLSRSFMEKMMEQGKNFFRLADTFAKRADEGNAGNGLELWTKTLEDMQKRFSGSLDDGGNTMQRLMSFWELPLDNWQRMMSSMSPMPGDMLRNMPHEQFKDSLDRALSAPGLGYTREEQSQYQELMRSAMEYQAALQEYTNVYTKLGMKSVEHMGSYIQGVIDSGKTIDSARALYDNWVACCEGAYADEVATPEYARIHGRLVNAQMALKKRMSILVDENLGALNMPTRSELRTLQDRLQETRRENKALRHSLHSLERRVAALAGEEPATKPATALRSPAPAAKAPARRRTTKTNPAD
In short: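 Purified wild-type PhaECAv at 5.80 nM, assayed at 30 °C in 100 mM KPi (pH 7.80) with 0.30 mM DTNB, 2 mg/mL BSA, HBCoA 0.025 to 1.60 mM, and test compound at varied concentrations. CoA release followed as A412 (ε 13.7 mM−1cm−1). Rates were taken from the initial fast-phase slope, in duplicate, and fitted to Michaelis-Menten inhibition models; Lineweaver-Burk plots assigned the mode.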

SaPanK [1] = biological target: T2, SaPanK (Staphylococcus aureus, UniProt Q8NVG0); test: RP-HPLC of stepwise conversion to […]b; settings: ATP, MgCl2; 100 mM Tris-HCl pH 7.60, 25 °C (large-scale mixture)
T2 sequence (Q8NVG0 1-267): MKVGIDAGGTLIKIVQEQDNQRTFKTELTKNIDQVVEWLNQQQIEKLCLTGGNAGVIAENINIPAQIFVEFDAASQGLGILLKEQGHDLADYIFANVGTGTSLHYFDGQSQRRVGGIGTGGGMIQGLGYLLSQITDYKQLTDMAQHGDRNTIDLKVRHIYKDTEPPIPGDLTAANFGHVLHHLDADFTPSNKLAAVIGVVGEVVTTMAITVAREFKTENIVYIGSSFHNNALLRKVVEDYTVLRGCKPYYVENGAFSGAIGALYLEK

SaPanK [2] = biological target: T2, SaPanK; test: RP-HPLC of stepwise conversion to […]a; settings: ATP, MgCl2; 100 mM Tris-HCl pH 7.60, 25 °C (large-scale mixture)

Row | Structure (SMILES) | Ki (PhaECAv) [µM] | further results
1 | CCCC(=O)O[C@H](C)CC(=O)O[C@H](C)CC=O [compound 29, sT-aldehyde] | 3130 ± 470 | 
2 | CCCC(=O)O[C@H](C)CC(=O)O[C@H](C)CC(=O)O[C@H](C)CC(=O)CCCNC(=O)CCNC(=O)[C@H](O)C(C)(C)COP(=O)(O)OP(=O)(O)OC[C@H]1O[C@@H](n2cnc3c(N)ncnc32)[C@H](O)[C@@H]1OP(=O)(O)O [26b, sTet-CH2-CoA] | 500 ± 30 | 
3 | CCCC(=O)O[C@H](C)CC(=O)O[C@H](C)CC(=O)CCCNC(=O)CCNC(=O)[C@H](O)C(C)(C)COP(=O)(O)OP(=O)(O)OC[C@H]1O[C@@H](n2cnc3c(N)ncnc32)[C@H](O)[C@@H]1OP(=O)(O)O [26a, sT-CH2-CoA] | 600 ± 30 | 
4 | CCCC(=O)O[C@H](C)CC(=O)O[C@H](C)CC(=O)O[C@H](C)CC(=O)CCCNC(=O)CCNC(=O)[C@H](O)C(C)(C)CO [17b, (R)-((R)-7-(3-((R)-2,4-dihydroxy-3,3-dimethylbutanamido)propanamido)-4-oxoheptan-2-yl) 3-((R)-3-(butyryloxy)butanoyloxy)butanoate] |  | RP-HPLC of stepwise conversion to 24b (SaPanK [1]): with sequential additions of SaPanK, EcCoaD, and EcCoaE, the resulting products were eluted faster
5 | CCCC(=O)O[C@H](C)CC(=O)O[C@H](C)CC(=O)CCCNC(=O)CCNC(=O)[C@H](O)C(C)(C)CO [17a, (R)-((R)-7-(3-((R)-2,4-dihydroxy-3,3-dimethylbutanamido)propanamido)-4-oxoheptan-2-yl) 3-(butyryloxy)butanoate] |  | RP-HPLC of stepwise conversion to 24a (SaPanK [2]): with sequential additions of SaPanK, EcCoaD, and EcCoaE, the resulting products were eluted faster
